Measured values published in ChEMBL document CHEMBL1157786, “Investigation of the bioactive conformation of histamine H3 receptor antagonists by the cyclopropylic strain-based conformational restriction strategy” (J Med Chem, 2010).
Activity calls are given as the source filed them. The rule behind the calls is not given here.

Assays:
[1] = target: T1, Histamine H3 receptor (Homo sapiens, UniProt Q9Y5N1); test: Displacement of [3H]N-alpha-methyl-histamine from human histamine H3 receptor expressed in human HEK293-EBNA cells; format: cell-based
T1 sequence (Q9Y5N1 whole entry): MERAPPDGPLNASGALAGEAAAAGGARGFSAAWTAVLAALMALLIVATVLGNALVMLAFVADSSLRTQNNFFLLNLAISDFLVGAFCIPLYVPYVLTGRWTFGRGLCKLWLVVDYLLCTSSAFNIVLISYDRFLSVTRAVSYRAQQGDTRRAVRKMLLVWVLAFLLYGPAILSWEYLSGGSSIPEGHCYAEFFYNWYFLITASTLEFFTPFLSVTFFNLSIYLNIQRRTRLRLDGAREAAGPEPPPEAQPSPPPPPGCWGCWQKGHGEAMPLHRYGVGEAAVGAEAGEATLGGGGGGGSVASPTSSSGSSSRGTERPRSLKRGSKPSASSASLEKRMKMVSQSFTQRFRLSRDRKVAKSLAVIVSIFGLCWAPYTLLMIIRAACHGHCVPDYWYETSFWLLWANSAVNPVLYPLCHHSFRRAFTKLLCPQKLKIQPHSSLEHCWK

[2] = target: T1, Histamine H3 receptor; test: Antagonist activity at human histamine H3 receptor expressed in human HEK293-EBNA cells assessed as inhibition of histamine-induced response at 100 uM by luciferase reporter gene assay; format: functional, cell-based
[3] = target: T1, Histamine H3 receptor; test: Agonist activity at human histamine H3 receptor expressed in human HEK293-EBNA cells by luciferase reporter gene assay; format: functional, cell-based
How it was run: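 Human H3 receptor expressed individually in 293-EBNA cells; compounds tested for agonism at 10^-5 M in a luciferase reporter gene assay.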

Structure (SMILES)	Ki [1] [nM]	inhibition [2] [%]	Activity [3]
CC[C@@H](CNCc1ccc(Cl)cc1)[C@@H]1C[C@H]1c1c[nH]cn1	19.8	95	inactive
CC[C@H](CNCc1ccc(Cl)cc1)[C@H]1C[C@@H]1c1c[nH]cn1		96	inactive
Clc1ccc(CNCC[C@@H]2C[C@H]2c2c[nH]cn2)cc1	8.4	100	
CC[C@H](CNCc1ccc(Cl)cc1)[C@@H]1C[C@H]1c1c[nH]cn1		73	inactive
Clc1ccc(CNCC[C@H]2C[C@@H]2c2c[nH]cn2)cc1	3.6	100	
CC[C@H](CNCc1ccc(Cl)cc1)[C@H]1C[C@@H]1c1cnc[nH]1	63		
CC[C@H](CNCc1ccc(Cl)cc1)[C@@H]1C[C@H]1c1cnc[nH]1	129		
CC[C@@H](CNCc1ccc(Cl)cc1)[C@H]1C[C@@H]1c1c[nH]cn1	6.7	88	inactive
